Laboratory results as given in ChEMBL document CHEMBL1155347, “Synthesis and antimicrobial activities of novel quinoline derivatives carrying 1,2,4-triazole moiety” (2009).
In brackets after ≈: the same amount, converted by molar mass.

Assays:
Format in all cases: functional
Aspergillus fumigatus [1] = assay: Antifungal activity against Aspergillus fumigatus NCIM 902 at MIC after 3 to 4 days by agar well diffusion method
How it was run: (§1)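 Sabouraud agar (peptone, D-glucose, agar; pH 5.7) seeded with spore suspension made by transferring a loopful of fungus to 3 mL normal saline. Excess decanted, plates dried 1 h at 37 °C. Compounds in DMSO at MIC added to punched wells; DMSO control. Triplicate plates kept 3–4 days at 37 °C.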

Staphylococcus aureus [2] = assay: Antibacterial activity against Staphylococcus aureus ATCC 25923 after 16 to 18 hrs by serial plate dilution method
How it was run: (§2)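 Drug serially diluted in Mueller–Hinton broth in tubes, adjusted to pH 5.0 with phosphate buffer. Inoculated with standardized bacterial suspension and incubated 16–18 h at 37 °C. MIC taken as lowest concentration with no visible growth.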

Escherichia coli [3] = assay: Antibacterial activity against Escherichia coli ATCC 25922 after 16 to 18 hrs by serial plate dilution method; how it was run: as §2
Pseudomonas aeruginosa [4] = assay: Antibacterial activity against Pseudomonas aeruginosa ATCC 27853 after 16 to 18 hrs by serial plate dilution method; how it was run: as §2
Klebsiella pneumoniae [5] = assay: Antibacterial activity against recultured Klebsiella pneumoniae after 16 to 18 hrs by serial plate dilution method; how it was run: as §2
Staphylococcus aureus [6] = assay: Antibacterial activity against Staphylococcus aureus ATCC 25923 at MIC after 3 to 4 days by agar well diffusion method
Escherichia coli [7] = assay: Antibacterial activity against Escherichia coli ATCC 25922 at MIC after 3 to 4 days by agar well diffusion method
Pseudomonas aeruginosa [8] = assay: Antibacterial activity against Pseudomonas aeruginosa ATCC 27853 at MIC after 3 to 4 days by agar well diffusion method
Klebsiella pneumoniae [9] = assay: Antibacterial activity against recultured Klebsiella pneumoniae at MIC after 3 to 4 days by agar well diffusion method
Talaromyces marneffei [10] = assay: Antifungal activity against recultured Penicillium marneffei by serial plate dilution method
[11] = system: Trichophyton mentagrophytes; assay: Antifungal activity against recultured Trichophyton mentagrophytes by serial plate dilution method
Aspergillus flavus [12] = assay: Antifungal activity against Aspergillus flavus NCIM 524 by serial plate dilution method
Aspergillus fumigatus [13] = assay: Antifungal activity against Aspergillus fumigatus NCIM 902 by serial plate dilution method
Talaromyces marneffei [14] = assay: Antifungal activity against recultured Penicillium marneffei at MIC after 3 to 4 days by agar well diffusion method; how it was run: as §1
[15] = system: Trichophyton mentagrophytes; assay: Antifungal activity against recultured Trichophyton mentagrophytes at MIC after 3 to 4 days by agar well diffusion method; how it was run: as §1
Aspergillus flavus [16] = assay: Antifungal activity against Aspergillus flavus NCIM 524 at MIC after 3 to 4 days by agar well diffusion method; how it was run: as §1

Row | Compound | MIC (Staphylococcus aureus [2]) [µg/mL] | MIC (Escherichia coli [3]) [µg/mL] | MIC (Pseudomonas aeruginosa [4]) [µg/mL] | MIC (Klebsiella pneumoniae [5]) [µg/mL] | MIC (Talaromyces marneffei [10]) [µg/mL] | MIC [11] [µg/mL] | MIC (Aspergillus flavus [12]) [µg/mL] | MIC (Aspergillus fumigatus [13]) [µg/mL] | inhibition zone (IZ) (Aspergillus fumigatus [1]) [mm] | inhibition zone (IZ) (Staphylococcus aureus [6]) [mm] | inhibition zone (IZ) (Escherichia coli [7]) [mm] | inhibition zone (IZ) (Pseudomonas aeruginosa [8]) [mm] | inhibition zone (IZ) (Klebsiella pneumoniae [9]) [mm] | inhibition zone (IZ) (Talaromyces marneffei [14]) [mm] | inhibition zone (IZ) [15] [mm] | inhibition zone (IZ) (Aspergillus flavus [16]) [mm]
1 | NCCN1CCN(c2c(-c3nnc(S)n3Cc3ccccc3)cnc3c(C(F)(F)F)cccc23)CC1 | 50 (≈ 97.4 µM) | 6.25 (≈ 12.2 µM) | 50 (≈ 97.4 µM) | 50 (≈ 97.4 µM) | 50 (≈ 97.4 µM) | 50 (≈ 97.4 µM) | 50 (≈ 97.4 µM) | 50 (≈ 97.4 µM) | <10 | <10 | 20 | <10 | <10 | <10 | <10 | <10
2 | OCCCC1CCN(c2c(-c3nnc(S)n3Cc3ccccc3)cnc3c(C(F)(F)F)cccc23)CC1 | 12.5 (≈ 23.7 µM) | 12.5 (≈ 23.7 µM) | 12.5 (≈ 23.7 µM) | 12.5 (≈ 23.7 µM) | 12.5 (≈ 23.7 µM) | 12.5 (≈ 23.7 µM) | 12.5 (≈ 23.7 µM) | 12.5 (≈ 23.7 µM) | 10 | 10 | 16 | 10 | 12 | 10 | 16 | 10
3 | CC(C)(C)CCNc1c(-c2nnc(S)n2Cc2ccccc2)cnc2c(C(F)(F)F)cccc12 | 12.5 (≈ 25.7 µM) | 12.5 (≈ 25.7 µM) | 12.5 (≈ 25.7 µM) | 12.5 (≈ 25.7 µM) | 12.5 (≈ 25.7 µM) | 12.5 (≈ 25.7 µM) | 12.5 (≈ 25.7 µM) | 12.5 (≈ 25.7 µM) | 10 | 10 | 16 | 10 | 12 | 10 | 16 | 10
4 | CCN1CCN(c2c(-c3nnc(S)n3CCOC)cnc3c(C(F)(F)F)cccc23)CC1 | 50 (≈ 107 µM) | 6.25 (≈ 13.4 µM) | 50 (≈ 107 µM) | 50 (≈ 107 µM) | 50 (≈ 107 µM) | 6.25 (≈ 13.4 µM) | 50 (≈ 107 µM) | 50 (≈ 107 µM) | <10 | <10 | 20 | <10 | <10 | <10 | 20 | <10
5 | OCCCC1CCN(c2c(-c3nnc(S)n3-c3ccccc3)cnc3c(C(F)(F)F)cccc23)CC1 | 6.25 (≈ 12.2 µM) | 12.5 (≈ 24.3 µM) | 50 (≈ 97.4 µM) | 50 (≈ 97.4 µM) | 50 (≈ 97.4 µM) | 50 (≈ 97.4 µM) | 50 (≈ 97.4 µM) | 50 (≈ 97.4 µM) | <10 | 16 | 16 | <10 | <10 | <10 | <10 | <10

More lines, in order of falling MIC (Staphylococcus aureus [2]), values ahead:

Row | MIC (Staphylococcus aureus [2]) [µg/mL] | MIC (Escherichia coli [3]) [µg/mL] | MIC (Pseudomonas aeruginosa [4]) [µg/mL] | MIC (Klebsiella pneumoniae [5]) [µg/mL] | MIC (Talaromyces marneffei [10]) [µg/mL] | MIC [11] [µg/mL] | MIC (Aspergillus flavus [12]) [µg/mL] | MIC (Aspergillus fumigatus [13]) [µg/mL] | Compound | inhibition zone (IZ) (Aspergillus fumigatus [1]) [mm] | inhibition zone (IZ) (Staphylococcus aureus [6]) [mm] | inhibition zone (IZ) (Escherichia coli [7]) [mm] | inhibition zone (IZ) (Pseudomonas aeruginosa [8]) [mm] | inhibition zone (IZ) (Klebsiella pneumoniae [9]) [mm] | inhibition zone (IZ) (Talaromyces marneffei [14]) [mm] | inhibition zone (IZ) [15] [mm] | inhibition zone (IZ) (Aspergillus flavus [16]) [mm]
6 | 6.25 (≈ 13.8 µM) | 6.25 (≈ 13.8 µM) | 6.25 (≈ 13.8 µM) | 6.25 (≈ 13.8 µM) | 6.25 (≈ 13.8 µM) | 6.25 (≈ 13.8 µM) | 6.25 (≈ 13.8 µM) | 6.25 (≈ 13.8 µM) | COCCn1c(S)nnc1-c1cnc2c(C(F)(F)F)cccc2c1NC1CCCCC1 | 16 | 16 | 20 | 16 | 16 | 16 | 20 | 16
7 | 6.25 (≈ 13.4 µM) | 6.25 (≈ 13.4 µM) | 6.25 (≈ 13.4 µM) | 6.25 (≈ 13.4 µM) | 6.25 (≈ 13.4 µM) | 6.25 (≈ 13.4 µM) | 6.25 (≈ 13.4 µM) | 6.25 (≈ 13.4 µM) | COCCn1c(S)nnc1-c1cnc2c(C(F)(F)F)cccc2c1N1CC(C)OC(C)C1 (stereo not given) | 16 | 16 | 20 | 16 | 16 | 16 | 20 | 16
8 | 6.25 (≈ 11.6 µM) | 6.25 (≈ 11.6 µM) | 6.25 (≈ 11.6 µM) | 6.25 (≈ 11.6 µM) | 6.25 (≈ 11.6 µM) | 6.25 (≈ 11.6 µM) | 6.25 (≈ 11.6 µM) | 6.25 (≈ 11.6 µM) | FC(F)(F)c1cccc2c(N3CCC(N4CCOCC4)CC3)c(-c3nnc(S)n3-c3ccccc3)cnc12 | 16 | 16 | 20 | 16 | 16 | 16 | 20 | 16
9 | 6.25 (≈ 13.3 µM) | 12.5 (≈ 26.5 µM) | 50 (≈ 106 µM) | 50 (≈ 106 µM) | 12.5 (≈ 26.5 µM) | 12.5 (≈ 26.5 µM) | 12.5 (≈ 26.5 µM) | 12.5 (≈ 26.5 µM) | FC(F)(F)c1cccc2c(N3CCOCC3)c(-c3nnc(S)n3Cc3ccccc3)cnc12 | 10 | 16 | 16 | <10 | <10 | 10 | 16 | 10
10 | 6.25 (≈ 14.2 µM) | 6.25 (≈ 14.2 µM) | 6.25 (≈ 14.2 µM) | 6.25 (≈ 14.2 µM) | 6.25 (≈ 14.2 µM) | 6.25 (≈ 14.2 µM) | 6.25 (≈ 14.2 µM) | 6.25 (≈ 14.2 µM) | FC(F)(F)c1cccc2c(NC3CC3)c(-c3nnc(S)n3Cc3ccccc3)cnc12 | 16 | 16 | 20 | 16 | 16 | 16 | 20 | 16
